Results from ChEMBL document CHEMBL5236549, “Discovery of 2-Sulfinyl-Diazabicyclooctane Derivatives, Potential Oral β-Lactamase Inhibitors for Infections Caused by Serine β-Lactamase-Producing Enterobacterales” (J Med Chem, 2021).

Key:
[1] = Cmax in dog at 10 mg/kg,po by LC/MS/MS analysis; assay type: ADME, organism-based, Canis lupus familiaris; set-up: dose 10 mg/kg, route po; settings: in vivo
Method in brief: (§1)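 Plasma of the parent acid measured by LC/MS/MS (methanol precipitation, positive ESI, external standard); oral values follow prodrug dosing (rat fed, dog and monkey fasted). AUC from 0 h to last time point by linear trapezoid; F from oral AUC versus iv AUC of the parent. N = 2 (rat, dog), N = 3 (monkey, mouse).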

[2] = AUC in rat at 5 mg/kg,po by LC/MS/MS analysis; assay type: ADME, organism-based; set-up: dose 5 mg/kg, route po; settings: in vivo; method in brief: as §1
[3] = Oral bioavailability in monkey at 10 mg/kg by LC/MS/MS analysis; assay type: ADME, organism-based, Macaca mulatta; settings: rhesus monkey, in vivo; method in brief: as §1
[4] = AUC in monkey at 10 mg/kg,po by LC/MS/MS analysis; assay type: ADME, organism-based, Macaca mulatta; set-up: dose 10 mg/kg, route po; settings: rhesus monkey, in vivo; method in brief: as §1
[5] = Cmax in monkey at 10 mg/kg,po by LC/MS/MS analysis; assay type: ADME, organism-based, Macaca mulatta; set-up: dose 10 mg/kg, route po; settings: rhesus monkey, in vivo; method in brief: as §1
[6] = Oral bioavailability in dog at 10 mg/kg by LC/MS/MS analysis; assay type: ADME, organism-based, Canis lupus familiaris; settings: in vivo; method in brief: as §1
[7] = Stability of the compound in phosphate buffer at pH 7.0 assessed as parent compound remaining at 40 degreeC measured after 16 hrs; assay type: physicochemical; settings: read-out: Stability
Method in brief: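 Compound held in pH 7.0 phosphate buffer at 40 °C for 16 h; amount remaining reported as %.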

[8] = AUC in dog at 10 mg/kg,po by LC/MS/MS analysis; assay type: ADME, organism-based, Canis lupus familiaris; set-up: dose 10 mg/kg, route po; settings: in vivo; method in brief: as §1
[9] = Tmax in rat at 5 mg/kg,po by LC/MS/MS analysis; assay type: ADME, organism-based; settings: in vivo
[10] = Tmax in dog at 10 mg/kg,po by LC/MS/MS analysis; assay type: ADME, organism-based, Canis lupus familiaris; settings: in vivo
[11] = Tmax in monkey at 10 mg/kg,po by LC/MS/MS analysis; assay type: ADME, organism-based, Macaca mulatta; settings: rhesus monkey, in vivo
[12] = Cmax in rat at 5 mg/kg,po by LC/MS/MS analysis; assay type: ADME, organism-based; set-up: dose 5 mg/kg, route po; settings: in vivo; method in brief: as §1
[13] = Oral bioavailability in rat at 5 mg/kg by LC/MS/MS analysis; assay type: ADME, organism-based; settings: in vivo; method in brief: as §1

Cmax [1]: 10600 ng/mL | AUC [2]: 2300 ng·h/mL | bioavailability [3]: 29.9% | AUC [4]: 8320 ng·h/mL | Cmax [5]: 4510 ng/mL | bioavailability [6]: 68.3% | remaining at 16 h [7]: 11% | AUC [8]: 26000 ng·h/mL | Tmax [9]: 0.5 h | Tmax [10]: 1 h | Tmax [11]: 1 h | Cmax [12]: 2150 ng/mL | bioavailability [13]: 74.4%
SMILES: CCOC(=O)[C@@H](F)ON1C(=O)N2C[C@H]1CC[C@H]2[S@@+](C)[O-]
